Assays:
kidney FAR = conditions: cited from earlier work
[1] = target: T1, bovine folate binding protein (FBP) (Bos taurus, UniProt P02702)
Summary of the method: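 Bovine milk FBP amide-coupled to a CM5 chip (9.5 ng/mm2). Ligands injected in HBS-EP at 30 µL/min (monovalent) or 50 µL/min (dendrimer conjugates). Chip regenerated with 10 mM glycine-HCl pH 2.5. Reference channel subtracted. kon and koff from Langmuir fits, with mass-transport effects checked. KD = koff/kon, averaged over ≥3 measurement sets per concentration with χ2 < 5.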

[2] = target: T1, bovine folate binding protein (FBP); conditions: SPR, earlier study; cited from earlier work

T1 sequence (P02702 20-241): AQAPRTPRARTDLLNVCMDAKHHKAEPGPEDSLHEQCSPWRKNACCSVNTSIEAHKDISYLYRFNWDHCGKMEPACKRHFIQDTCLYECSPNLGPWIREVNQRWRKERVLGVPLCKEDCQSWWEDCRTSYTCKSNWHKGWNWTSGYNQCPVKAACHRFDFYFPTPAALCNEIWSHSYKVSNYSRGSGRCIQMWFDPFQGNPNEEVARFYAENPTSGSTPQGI

koff [1] [s⁻¹]	kon [1] [M⁻¹ s⁻¹]	affinity lower than that of FA ([1]; from the SPR KD values)	SMILES	Kd (kidney FAR) [µM]	Kd [2] [µM]
0.012	1100	–	Nc1nc2ncc(CNc3ccc(C(=O)N[C@@H](CCC(=O)O)C(=O)O)cc3)nc2c(=O)[nH]1 [FA, folic acid]	~0.001	5
–	–	≈ 2 fold	CN(Cc1cnc2nc(N)nc(N)c2n1)c1ccc(C(=O)N[C@@H](CCC(=O)O)C(=O)O)cc1 [MTX, methotrexate]	0.02 to 0.1	–

— publication PMC3243070 (European Journal of Medicinal Chemistry, 2011)
